STAT1 activator: activators of IFN-gamma induced STAT1 signaling; NIH 3T3 STAT1-luciferase reporter, luminescence; 100% = IFN-gamma alone, no compound; activation (% of control), % at 5.5 µM; 200,000 tested, 2.6% active; AID 932;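 active = activation above the screen-wide mean activation plus 3 SD, cut at about 130% in these data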;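 note: raw ratio to IFN-gamma control signal so 100% means no change and 0% no light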
STAT3 activator: activators of IL-6 induced STAT3 signaling | U3A cells, IL-6 STAT3-luciferase reporter, luminescence; 100% = signal with IL-6 EC80 alone | activation (% of control), % at 5.6 µM | 190,000 tested, 0.91% active;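 active = activation above the screen-wide mean of compound activation plus 3 SD, cut at about 130% in these data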;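 note: 0% = background luminescence of wells with medium and substrate only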
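Material: STAT3-luciferase reporter U3A cells. Controls: IL-6-treated wells, 100% activation. Read-out: % activation versus median of IL-6-stimulated wells. Probe or stimulus: IL-6 stimulus at 33 ng/mL final. Timing: compound 1 h, then IL-6 6 h at 37 °C. Signal: reporter luminescence signal.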
NF-kB expr up: NF-kB expression increase, human neuronal cells. NF-kB reporter expression; active compounds read high. 190,000 tested, 1.6% active. AID 1239. fold change at 12.5 µM; in the data active = fold change above about 3.3
STAT3 inh: reduces IL-6 driven STAT3 reporter signal | U3A cells, IL-6 STAT3-luciferase reporter, luminescence; host cell line lacks STAT1 | inhibition, % at 5.5 µM | 190,000 tested, 0.89% active;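 active = inhibition above the mean inhibition across all screened compounds plus 3 SD, cut at about 44% in these data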;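 note: 0% = DMSO only wells and 100% = 100 µM nifuroxazide control wells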
STAT1 inh: inhibitors of IFN-gamma induced STAT1 signaling; 200,000 tested, 0.35% active; inhibition, % at 5.5 µM; NIH 3T3 STAT1-luciferase reporter, luminescence; AID 920;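 active = inhibition above a set limit, the mean inhibition across all tested compounds plus 3 SD, cut at about 34% in these data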;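 note: 0% = IFN-gamma with DMSO and 100% = IFN-gamma with 300 µM nifuroxazide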
APP 5'UTR act: activates APP 5'UTR luciferase reporter. SH-SY5Y APP 5'UTR luciferase reporter, luminescence; zero percent = DMSO vehicle wells. activation, % at 2 µM. 190,000 tested, 1% active. AID 1276;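 active = activation above a set limit, based on mean plus 3 SD of controls, cut at about 140% in these data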
STAT1 act conf: confirmation of STAT1 signaling activators | activation (% of control), % at 5.7 µM | AID 1262 | 1,200 tested, 97% active | shares compounds with STAT1 activator | NIH 3T3 STAT1-luciferase reporter, IFN-gamma potentiation, luminescence; 100% = IFN-gamma EC80 alone, no compound;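 active = activation above a set limit carried over from the earlier primary STAT1 screen, cut at about 140% in these data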;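 note: simple ratio to median IFN-gamma plus DMSO wells so 0% means no light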
NFkB act: counter-screen for STAT1 activators: NF-kappaB activation. activation (% of control), % at 5.7 µM. HEK293T NF-kB luciferase reporter, TNF-alpha stimulated, luminescence; 100% = TNF-alpha with vehicle only. 1,200 tested, 43% active. shares compounds with STAT1 activator;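 active = activation above the mean of solvent-only control wells plus 3 SD, set per campaign, cut at about 130% in these data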;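 note: TNF-alpha given at a submaximal dose yielding about 80% of full reporter signal; values are well signal over median control so 100% means no change and 0% no light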
STAT3 act 2: human STAT3 activation in STAT1 activator counter-screen | shares compounds with STAT1 activator | U3A cells STAT3-luciferase reporter, IL-6, luminescence; cells lack STAT1; 100 = IL-6 alone, no compound effect | activation (% of control), % at 5.7 µM | 1,200 tested, 46% active | AID 1316;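 active = activation above the solvent-only control well mean plus 3 SD, set per plate batch, cut at about 110% in these data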;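 note: 0% = no luminescence and 100% = median IL-6 plus DMSO wells; higher means more STAT3 reporter activation so hits are non-selective activators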
* = called active by the depositor; / = no result shown. This is a sample that favours compounds with a hit; in the whole collection about 4.9% have one here.

SMILES | STAT1 activator | STAT3 activator | NF-kB expr up | STAT3 inh | STAT1 inh | APP 5'UTR act | STAT1 act conf | NFkB act | STAT3 act 2
Clc1ccc(-n2ncc3c(NCC4CCCO4)ncnc32)cc1 (centres undefined) | 162.9* | 85.0 | 3.43* | 18.5 | -65.9 | 155.7* | 254.3* | 132.9 | 109.6
O=C(CSc1nnc2ccccn12)c1ccc2c(c1)OCCO2 | 158.1* | 111.6 | 3.17 | -10.2 | -62.4 | 123.2 | 186.2* | 131.6 | 130.5*
Cn1nc(C(=O)N2CCN(S(=O)(=O)/C=C/c3ccccc3)CC2)c2ccccc2c1=O | 94.1 | 94.0 | 0.89 | 2.2 | 6.5 | -2.7 | / | / | /
O=C(CSCc1ccccc1)N=Nc1c(O)[nH]c2ccccc12 | 103.8 | 87.8 | 1.78 | 17.4 | -4.2 | 6.4 | / | / | /
Cc1ccc2c(COC(=O)CNC(=O)c3ccccc3)cc(=O)oc2c1 | 106.2 | 100.7 | 1.05 | -3.4 | -4.2 | 19.0 | / | / | /
Nc1c2c(=O)oc(-c3ccccc3)cc2nn1-c1ccccc1 | 176.7* | 105.4 | 3.33* | 3.6 | -87.3 | 149.7* | 202.8* | 132.1 | 108.6
COc1cccc(CN2CCN(c3nc4nonc4nc3N3CCCCC3)CC2=O)c1 | 95.5 | 95.5 | / | 10.1 | 3.3 | -14.0 | / | / | /
Cc1ccc(Nc2nc(-c3c(C)nc4ncccn34)cs2)cc1 | 92.4 | 92.2 | 2.19 | 19.1 | 8.5 | -94.8 | / | / | /
Nc1nn(-c2ccccc2)c(N)c1N=Nc1ccc2c(c1)OCO2 | 178.4* | 98.7 | 7.51* | 2.9 | -85.0 | 91.8 | 253.3* | 135.2* | 111.9*
COc1ccc(S(=O)(=O)Nc2ccc(N3CCOCC3)nc2)cc1 | 96.5 | 97.4 | 1.19 | 10.7 | 2.4 | -15.9 | / | / | /
O=C(O)C1CC(=O)N(c2ccc(OCc3ccccc3)cc2)C1 (centres undefined) | 96.3 | 101.0 | 1.16 | 6.4 | 4.1 | -6.1 | / | / | /
CC(C)=CC(=O)Nc1nc2ccc([N+](=O)[O-])cc2s1 | 181.1* | 99.7 | 2.2 | 7.3 | -90.5 | 35.9 | 180.1* | 126.1 | 106.6
Cc1cc(C(=O)CN2C(=O)NC(CC(C)C)C2=O)c(C)n1-c1ccccc1F (centres undefined) | 152.8* | 131.1 | 2.25 | -35.7 | -58.2 | 69.8 | 183.2* | 135.0* | 130.8*
CCCCOc1ccc(-c2nnc(-c3ccncc3)o2)cc1 | 111.7 | 99.2 | 1.43 | 5.3 | -11.0 | 76.8 | / | / | /
COc1ccc(Cc2[nH]n3c(=O)cc(C(C)C)nc3c2-c2ccccc2)cc1 | 82.0 | 106.2 | 0.61 | 2.7 | 19.7 | -13.1 | / | / | /
COc1ccc(CC(=O)NCc2nnc(SCC(=O)Nc3cccc(F)c3)n2C)cc1 | 91.2 | 96.6 | 1.1 | 8.8 | 6.8 | 7.2 | / | / | /
CCOC(=O)c1cnc2c(-c3ccccc3)cnn2c1N | 186.3* | 69.3 | 7.4* | 39.1 | -94.9 | 123.7 | 245.6* | 118.7 | 98.7
Cc1ccc(-c2csc(NC(=O)c3cc([N+](=O)[O-])ccc3N3CCOCC3)n2)cc1 | 105.6 | 106.2 | 1.24 | 0.4 | -7.2 | 8.3 | / | / | /
O=C(Nc1ccc(/C=C/c2nc3ccccc3o2)cc1)c1c(F)cccc1F | 175.1* | 86.7 | 2.07 | 19.1 | -81.7 | 208.3* | 205.2* | 130.7 | 105.2
N/C(=N\OC(=O)c1cccc(Cl)c1)c1cccnc1 | 114.6 | 100.8 | 2.56 | 3.6 | -15.8 | 75.2 | / | / | /
COc1ccccc1NC(CC(=O)c1ccccc1)C(=O)OCC(=O)c1ccc(F)cc1 (centres undefined) | 160.9* | 79.8 | 1.22 | 24.5 | -69.4 | 89.2 | 185.2* | 127.4 | 102.4
CN(C)S(=O)(=O)NCCNc1ccc(C(F)(F)F)cc1[N+](=O)[O-] | 105.4 | 96.5 | 0.97 | 10.9 | -7.9 | 20.8 | / | / | /
Cc1ccc(NC(=O)Nc2ccc3c(c2)nc(C)n3C)cc1C | 171.3* | 99.8 | 4.8* | 11.5 | -79.4 | 120.7 | 194.4* | 137.4* | 103.1
N#C/C(=C/c1ccco1)c1nc2ccccc2s1 | 164.6* | 94.5 | 8.07* | 6.4 | -72.5 | 186.5* | 225.5* | 131.0 | 139.5*
Cc1nc2sccn2c1P(c1c(C)nc2sccn12)c1c(C)nc2sccn12 | 93.6 | 97.2 | 0.96 | 9.5 | 5.7 | 15.7 | / | / | /
SMILES | STAT1 activator | STAT3 activator | NF-kB expr up | STAT3 inh | STAT1 inh | APP 5'UTR act | STAT1 act conf | NFkB act | STAT3 act 2
O=C(CN1C(=O)NC2(CCCCCC2)C1=O)c1ccc2c(c1)OCCO2 | 160.5* | 109.1 | 2.48 | -7.3 | -65.0 | 100.1 | 177.7* | 136.1* | 125.8*
COc1cc(C(C)=O)ccc1OCC(=O)NCC1(N2CCCCC2)CCCCC1 | 97.3 | 108.6 | 2.36 | -7.7 | 1.2 | 1.1 | / | / | /
Cc1cc(C)n(-c2ccc(C(=O)Nc3ccccn3)cc2)n1 | 156.4* | 71.0 | 4.06* | 34.7 | -62.3 | 141.7* | 181.2* | 110.5 | 97.1
O=C(N/N=C\c1cccc(Cl)c1)c1n[nH]c2c1CCCC2 | 170.1* | 95.3 | 1.65 | 9.2 | -79.3 | 156.2* | 212.4* | 116.9 | 101.0
CCCOC(=O)c1ccc(-c2ccc(C=O)o2)cc1 | 162.5* | 111.8 | 4.83* | -15.8 | -70.2 | 105.4 | 217.0* | 132.2 | 103.9
CCOc1ccc(-c2nnc(-c3ccc(OC)cc3)o2)cc1 | 105.1 | 94.8 | 1.56 | 7.7 | -7.8 | 6.8 | / | / | /
O=C(Nc1cccc(Cl)c1)c1cnn2cccnc12 | 157.1* | 123.2 | 3.69* | -24.4 | -59.4 | 87.1 | 177.9* | 130.3 | 122.8*
C/C(=N\NC(=O)c1nn(C)c(C)c1Br)c1ccc(NC(=O)c2ccoc2C)cc1 | 179.3* | 81.4 | 1.23 | 28.0 | -86.9 | 57.4 | 119.0 | 114.5 | 88.7
CC1=NN(c2ccccc2)C(=O)/C1=C/c1c(O)n(-c2ccc(F)cc2)[nH]c1=O | 152.6* | 119.0 | 1.48 | -28.6 | -57.7 | 39.0 | 176.6* | 122.4 | 132.3*
Cc1ccc(NC(=O)/C(Cl)=C/c2ccccc2)cc1C | 176.9* | 79.1 | 9.13* | 23.1 | -86.5 | 138.8* | 230.4* | 121.6 | 102.3
O=C(c1cccs1)N1CCN(Cc2ccccc2[N+](=O)[O-])CC1 | 95.8 | 91.1 | 1.11 | 12.5 | 4.7 | 24.2 | / | / | /
O=C(NCCN1CCOCC1)Nc1ccc(F)cc1 | 103.2 | 115.0 | 0.99 | -12.0 | -4.8 | 13.6 | / | / | /
COc1ccc(N/C=C\C(=O)c2ccc3c(c2)OCO3)cc1OC | 156.1* | 104.5 | 3.08 | -5.4 | -62.9 | 6.1 | 171.2* | 132.0 | 104.1
CC(/C=N/Nc1nc2ccccc2[nH]1)=C\c1ccccc1 | 192.3* | 84.2 | 8.6* | 14.4 | -101.3 | 172.4* | 246.2* | 138.9* | 114.2*
Cc1ccnc(NC(=O)Nc2ccc(Br)cc2Cl)c1 | 167.5* | 99.4 | 1.12 | 12.2 | -75.0 | 164.9* | 256.8* | 120.5 | 104.4
